# PAFAH1B3 inh: PAFAH1B3 enzyme inhibitors, primary screen, biochemical, fluorescence polarization, human; Platelet-activating factor acetylhydrolase IB subunit alpha1 (Homo sapiens), Q15102; recombinant PAFAH1B3, FP-rhodamine probe; inhibition, % at 3.39 µM; 0.28% of 340,000 active;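 active = inhibition above the screen-wide average of all tested compounds plus 3 SD, cut at about 25% in these data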;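 note: 0% = enzyme with DMSO only and 100% = wells lacking PAFAH1B3 protein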
# Target sequence (Q15102 whole entry, looked up): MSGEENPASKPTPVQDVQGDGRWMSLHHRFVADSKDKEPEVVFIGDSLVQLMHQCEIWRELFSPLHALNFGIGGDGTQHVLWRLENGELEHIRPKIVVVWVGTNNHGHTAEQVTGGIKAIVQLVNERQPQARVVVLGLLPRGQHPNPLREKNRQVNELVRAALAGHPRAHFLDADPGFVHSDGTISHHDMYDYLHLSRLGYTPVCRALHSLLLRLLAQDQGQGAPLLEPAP
# pPAFAH inh: pPAFAH enzyme inhibitors, primary screen, biochemical, fluorescence polarization, human | Platelet-activating factor acetylhydrolase (Homo sapiens), Q13093 | recombinant pPAFAH, FP-rhodamine probe fluorescence polarization | inhibition, % at 3.39 µM | 1.5% of 330,000 active | AID 463082, 2010;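 active = inhibition above the mean inhibition across the screen plus 3 SD, cut at about 25% in these data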;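 note: inhibitors block binding of the rhodamine activity-based probe so polarization drops; 0% = enzyme with DMSO and 100% = wells lacking pPAFAH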
# PAFAH2 inh: PAFAH2 enzyme inhibitors, primary screen, biochemical, fluorescence polarization, human | Platelet-activating factor acetylhydrolase 2, cytoplasmic (Homo sapiens), Q99487 | recombinant PAFAH2, FP-rhodamine activity probe | inhibition, % at 3.39 µM | 0.99% of 340,000 active | AID 492956, 2010;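 active = inhibition above the mean over all tested compounds plus 3 SD, cut at about 30% in these data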;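 note: inhibitors block probe labeling of enzyme so polarization drops; 0% = enzyme with DMSO and 100% = wells lacking PAFAH2 protein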
# PAFAH1B2 FP inh: PAFAH1B2 enzyme inhibitors, primary screen, biochemical, fluorescence polarization, human. Platelet-activating factor acetylhydrolase IB subunit alpha2 (Homo sapiens), P68402. recombinant PAFAH1B2, FP-rhodamine activity probe. inhibition, % at 3.39 µM. 1.2% of 340,000 active;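 active = inhibition above the mean of all tested compounds plus 3 SD, cut at about 24% in these data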;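 note: 0% = enzyme with DMSO and 100% = wells lacking PAFAH1B2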
# Target sequence (P68402 whole entry, looked up): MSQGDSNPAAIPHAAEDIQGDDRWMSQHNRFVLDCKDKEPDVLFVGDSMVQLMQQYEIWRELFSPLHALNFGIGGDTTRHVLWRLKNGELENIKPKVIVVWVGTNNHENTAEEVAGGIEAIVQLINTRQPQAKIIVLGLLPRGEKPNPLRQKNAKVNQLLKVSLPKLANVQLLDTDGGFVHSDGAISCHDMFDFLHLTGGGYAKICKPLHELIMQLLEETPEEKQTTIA
# Apaf-1 inh: inhibitors of human Apaf-1 apoptosome, primary screen, biochemical, DEVD-Rh110 fluorescence, uHTS | Apoptotic protease-activating factor 1 (Homo sapiens), O14727 | reconstituted apoptosome caspase-3 activity | inhibition, % at 20 µM | 0.71% of 330,000 active | AID 489030, 2010; active = inhibition of at least 40% at 20 µM;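 note: plate controls were DMSO wells for no effect and DEVD-CHO caspase inhibitor wells for full effect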
#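 Material: biochemical Apaf-1 apoptosome reconstitution. Medium: Hepes buffer, pH 7.5. Also added: cytochrome c activation, bis-DEVD rhodamine 110 substrate. Timing: 30 min compound preincubation, 50 min activation, room temperature. Measured by: rhodamine 110 fluorescence at Ex 480/Em 540 nm.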
# pPAFAH FP conf: pPAFAH (PLA2G7) enzyme inhibitors, confirmation, biochemical, fluorescence polarization, human | shares compounds with pPAFAH inh | recombinant pPAFAH, FP-Rh probe fluorescence polarization | inhibition, % at 3.39 µM | 72% of 2,300 active | AID 463230, 2010;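 active = mean inhibition of the triplicate above the hit cutoff set for the earlier primary screen, cut at about 25% in these data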;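 note: 0% = enzyme with DMSO and 100% = wells lacking pPAFAH enzyme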
# The depositor's hits bear a star; · = no result given; ! = a repeat was not active. Only some compounds are listed: those with a hit (about 3.1% of all), similar ones and a draw of the others.
SMILES,PAFAH1B3 inh,pPAFAH inh,PAFAH2 inh,PAFAH1B2 FP inh,Apaf-1 inh,pPAFAH FP conf
CCn1c2ccccc2c2cc(NC(=O)COC(=O)c3ccc(NC(=O)CC#N)cc3)ccc21,-3,35*,-12,5,23,18
CC(C)(C)c1ccc(-n2ncc3c2CCCC3NC(=O)CCN2CCCO2)cc1 (stereo not drawn),4,37*,5,5,8,18
CCOC(=O)c1ccc(N2CCN(c3ccc(F)cc3)CC2)c(NC(=O)Nc2cccc(OC)c2)c1,-17,29*,-21,-3,1,·
Cc1ccc(C)c(NS(=O)(=O)c2ccc3[nH]c(=O)oc3c2)c1,3,42*,4,3,3,12
COc1cc(Cl)c(C)cc1NC(=O)CSc1sc2c(O)cc(=O)[nH]c2c1C#N,13,40*,14,9,10,31*
O=C(N/C(=C\c1ccco1)C(=O)N1CCCC(CO)C1)c1ccccc1 (stereo not drawn),3,2,-2,-2,-7,·
COc1cnc(-c2ccccn2)nc1Oc1ccc(Cl)c2ccccc12,7,60*,3,-1,18,64*
CCOC(=O)c1cc(-c2ccc(/C=N\n3cnnc3)o2)ccc1Cl,-1,2,3,1,2,·
COc1ccc(-c2csc(NS(=O)(=O)c3ccc([N+](=O)[O-])cc3)n2)cc1,5,38*,11,2,1,45*
Cc1ccc(C)c(N2CCN(C(=O)c3ccc(Cn4c(=O)[nH]c5ccccc5c4=O)cc3)CC2)c1,7,4,5,1,37,·
CCOc1ccccc1N1CCN(CC(=O)Nc2ccnn2C2CCCC2)CC1,-3,2,-1,7,33,·
N=C1/C(=C\c2ccc(OC(=O)c3ccccc3Cl)cc2)C(=O)N=C2SC(N3CCOCC3)=NN12,16,36*,8,5,19,33*
CC1=CN2C(=N)/C(=C/c3ccc([N+](=O)[O-])o3)C(=O)N=C2S1,-10,44*,8,-2,·,30*
O=C(c1ccc(CS(=O)c2cccc(Cl)c2)o1)N1CCN(c2ccccn2)CC1 (stereo not drawn),2,4,-2,5,5,·
Cc1ccc(NS(=O)(=O)c2ccc(C(=O)N3CCN(S(=O)(=O)c4ccccc4)CC3)cc2)cc1,-2,19,1,4,0,·
COc1ccc2cc(C[C@@H]3CC[C@@H](CO)O3)ccc2c1,4,2,1,0,7,·
O=C1CC(=O)N(Cc2ccco2)C(=O)N1,0,37*,26,1,9,5
CSCCC(N=C1NS(=O)(=O)c2ccccc21)C(=O)N1CCCC(C(N)=O)C1 (stereo not drawn),7,0,3,3,-6,·
CC1CCCC(C)N1/N=C/c1ccc(O)c(O)c1 (stereo not drawn),13,45*,5,4,2,11
O=C(CCCSc1ccc(Cl)cc1)Nc1cc(S(=O)(=O)N2CCOCC2)ccc1O,2,91*,79*,63*,-8,89*
CC(CNC(=O)COC(=O)c1cccnc1Cl)c1ccccc1 (stereo not drawn),5,·,12,4,-2,·
Nc1c(C(=O)NC2CC2)sc2nc3c(c(-c4ccco4)c12)CC/C3=C/c1ccco1,56*,89*,46*,28*,·,48*
Cc1cc(C)n(-c2ccc(C(=O)OCc3nnc(-c4ccccc4)o3)cc2)n1,4,6,9,0,11,·
CC(=O)c1sc(C(C)(C)C)cc1NC(=O)CCC(=O)O,2,1,2,6,-4,·
CC(OC(=O)CSc1ccc(F)cc1)C(=O)NC1(C#N)CCCCC1 (stereo not drawn),10,2,3,12,4,·
SMILES,PAFAH1B3 inh,pPAFAH inh,PAFAH2 inh,PAFAH1B2 FP inh,Apaf-1 inh,pPAFAH FP conf
CCCn1c(N)c(C(=O)CSc2ncn[nH]2)c(=O)n(C)c1=O,4,-1,1,2,-5,·
Cc1ccc(N2C(=O)c3ccccc3C2C(=O)c2ccc(O)cc2O)cc1 (stereo not drawn),9,47*,9,0,18,5
CC(C)CN(C(=O)COC(=O)CSc1ccc([N+](=O)[O-])cc1)C1CCS(=O)(=O)C1 (stereo not drawn),6,4,3,25*,-8,·
Cc1snc(SCc2ccc(F)cc2)c1C#N,12,-4,-6,7,11,·
CCc1ccccc1OCC(=O)Nc1cc(S(=O)(=O)N(CC)CC)ccc1N1CCOCC1,-1,49*,-11,-1,17,10
Cc1cc(NC(=O)COC(=O)c2ccc([N+](=O)[O-])cc2Cl)no1,7,0,8,1,10,·
O=[N+]([O-])c1ccc(S(=O)(=O)NN=Cc2ccc(Cl)c(Cl)c2)cc1,8,·,4,8,·,·
O=C(COc1ccccc1C(=O)N/N=C\c1ccc(O)c(O)c1)N/N=C/c1ccc(O)c(O)c1,0,62*,42*,12,7,80*
Cc1c(S(=O)(=O)N2CCN(c3ccc(F)cc3)CC2)c(=O)n(C)c(=O)n1C,2,-2,1,10,-3,·
CCCn1nc(C(=O)NNC(=O)CCCOc2ccc(C)cc2)c2ccccc2c1=O,4,10,0,0,0,·
O=c1cc(-c2ccc(O)c(-c3c(O)cc(O)c4c(=O)cc(-c5ccc(O)cc5)oc34)c2)oc2cc(O)cc(O)c12,54*,62*,38*,36*,-13,71*
Cc1noc(C)c1COc1ccccc1C(=O)N(C)CC(=O)Nc1ccc(F)cc1,4,-3,3,5,4,·
CCOC(=O)/C(C#N)=N/Nc1ccc(S(=O)(=O)N2CCc3ccccc32)cc1,10,15,0,13,-2,·
CN(Cc1ccc2c(c1)OCCO2)C(=O)CSc1ncnc2sccc12,1,6,0,-5,0,·
CC(=O)NC(c1cccs1)c1cc([N+](=O)[O-])c2cccnc2c1O (stereo not drawn),4,49*,3,5,·,46*
O=C(O)c1ccccc1NS(=O)(=O)c1ccc(NN=Cc2ccc(F)cc2)c([N+](=O)[O-])c1,14,58*,19,14,2,77*
O=C(O)c1ccccc1NS(=O)(=O)c1ccc(NN=Cc2cccc(Cl)c2)c([N+](=O)[O-])c1,12,66*,22,15,6,77*
COC1=CC(=O)C(O)=C(CCCCCCC/C=C/CCCCCCCC2=C(O)C(=O)C=C(OC)C2=O)C1=O,41*,95*,101*,94*,12,95*
Cc1ccccc1Oc1ccc(-c2nc(N)nc(N)n2)cc1,-1,39*,3,1,8,22
O=C(/C=C1\NC2(CCCC2)Cc2ccccc21)C(=O)N/N=C/c1ccc(O)c(O)c1,15,48*,34*,8,15,87*

# High-throughput results from PubChem.
